Results as given in ChEMBL document CHEMBL1152635, “Pyranonaphthoquinone derivatives of eleutherin, ventiloquinone L, thysanone and nanaomycin A possessing a diverse topoisomerase II inhibition and cytotoxicity spectrum” (2009).
Converted amounts (≈) assume the structure as drawn. The source made the active and inactive calls. The calls are words filed in the database; no cut-off is given here.

Legend:
Nucleic Acid = assay: Induction of DNA intercalation in pRYG DNA at 100 uM by agarose gel electrophoresis; assay type: nucleic-acid assay
[1] = target: DNA topoisomerase 2-alpha (Homo sapiens) (UniProt P11388); assay: Inhibition of human topoisomerase 2alpha-mediated relaxation of double-stranded pRYG DNA at 100 uM by agarose gel electrophoresis
How it was run: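 Purified human topoisomerase IIα (3 units) was added last. Incubation was 37 °C for 60 min, quenched with 1% SDS/25 mM EDTA, then proteinase K. Products ran on 1% agarose in TBE without ethidium bromide and were stained afterward.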

[2] = target: T1, Type II restriction enzyme XhoI (Xanthomonas vasicola) (UniProt Q9KVZ7); assay: Inhibition of Xanthomonas vasicola XhoI assessed as pBSKS cleavage at 100 uM by endonuclease assay
T1 sequence (whole entry): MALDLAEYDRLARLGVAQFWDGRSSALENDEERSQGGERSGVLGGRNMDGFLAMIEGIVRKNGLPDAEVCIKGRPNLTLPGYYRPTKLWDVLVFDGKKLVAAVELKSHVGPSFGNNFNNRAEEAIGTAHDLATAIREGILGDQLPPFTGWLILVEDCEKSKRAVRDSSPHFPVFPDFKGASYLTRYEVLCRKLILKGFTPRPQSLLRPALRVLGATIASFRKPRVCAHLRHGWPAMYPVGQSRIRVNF
How it was run: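 Plasmid pBluescript with 1 unit XhoI in place of topoisomerase, using the relaxation protocol: 0.5 mM ATP, Tris-HCl/KCl/NaCl/EDTA/MgCl2/glycerol buffer pH 8.0, 1% DMSO, 37 °C for 60 min. The reaction was quenched with SDS/EDTA and treated with proteinase K. Products were resolved on 1% agarose in TBE.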

[3] = target: DNA topoisomerase 2-alpha (Homo sapiens) (UniProt P11388); assay: Inhibition of human topoisomerase 2alpha-mediated kinetoplast DNA decatenation at 100 uM
How it was run: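 Incubation was 60 min at 37 °C, then SDS stop and proteinase K (55 °C, 30 min). Samples ran on 1% agarose containing ethidium bromide. Activity was scored as the ratio of nicked plus supercoiled minicircles to kDNA.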

Saccharomyces cerevisiae = assay: Growth inhibition of Saccharomyces cerevisiae BY4741 after 24 hrs; assay type: functional; conditions: for MIC50: BY4741, 24 h
How it was run: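 BY4741 grown overnight at 30 °C in YPD and taken at log phase (~0.6 OD660/ml), then diluted into fresh YPD at 0.01 OD660/ml. Compounds were given in 1% DMSO at twofold steps from 1 to 128. Growth at 30 °C for 24 h was read as OD660 and normalised to a DMSO-only control. MIC50 (50% growth inhibition) was derived from relative growth versus log10 concentration.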

Sequence of DNA topoisomerase 2-alpha (Homo sapiens) (P11388 whole entry): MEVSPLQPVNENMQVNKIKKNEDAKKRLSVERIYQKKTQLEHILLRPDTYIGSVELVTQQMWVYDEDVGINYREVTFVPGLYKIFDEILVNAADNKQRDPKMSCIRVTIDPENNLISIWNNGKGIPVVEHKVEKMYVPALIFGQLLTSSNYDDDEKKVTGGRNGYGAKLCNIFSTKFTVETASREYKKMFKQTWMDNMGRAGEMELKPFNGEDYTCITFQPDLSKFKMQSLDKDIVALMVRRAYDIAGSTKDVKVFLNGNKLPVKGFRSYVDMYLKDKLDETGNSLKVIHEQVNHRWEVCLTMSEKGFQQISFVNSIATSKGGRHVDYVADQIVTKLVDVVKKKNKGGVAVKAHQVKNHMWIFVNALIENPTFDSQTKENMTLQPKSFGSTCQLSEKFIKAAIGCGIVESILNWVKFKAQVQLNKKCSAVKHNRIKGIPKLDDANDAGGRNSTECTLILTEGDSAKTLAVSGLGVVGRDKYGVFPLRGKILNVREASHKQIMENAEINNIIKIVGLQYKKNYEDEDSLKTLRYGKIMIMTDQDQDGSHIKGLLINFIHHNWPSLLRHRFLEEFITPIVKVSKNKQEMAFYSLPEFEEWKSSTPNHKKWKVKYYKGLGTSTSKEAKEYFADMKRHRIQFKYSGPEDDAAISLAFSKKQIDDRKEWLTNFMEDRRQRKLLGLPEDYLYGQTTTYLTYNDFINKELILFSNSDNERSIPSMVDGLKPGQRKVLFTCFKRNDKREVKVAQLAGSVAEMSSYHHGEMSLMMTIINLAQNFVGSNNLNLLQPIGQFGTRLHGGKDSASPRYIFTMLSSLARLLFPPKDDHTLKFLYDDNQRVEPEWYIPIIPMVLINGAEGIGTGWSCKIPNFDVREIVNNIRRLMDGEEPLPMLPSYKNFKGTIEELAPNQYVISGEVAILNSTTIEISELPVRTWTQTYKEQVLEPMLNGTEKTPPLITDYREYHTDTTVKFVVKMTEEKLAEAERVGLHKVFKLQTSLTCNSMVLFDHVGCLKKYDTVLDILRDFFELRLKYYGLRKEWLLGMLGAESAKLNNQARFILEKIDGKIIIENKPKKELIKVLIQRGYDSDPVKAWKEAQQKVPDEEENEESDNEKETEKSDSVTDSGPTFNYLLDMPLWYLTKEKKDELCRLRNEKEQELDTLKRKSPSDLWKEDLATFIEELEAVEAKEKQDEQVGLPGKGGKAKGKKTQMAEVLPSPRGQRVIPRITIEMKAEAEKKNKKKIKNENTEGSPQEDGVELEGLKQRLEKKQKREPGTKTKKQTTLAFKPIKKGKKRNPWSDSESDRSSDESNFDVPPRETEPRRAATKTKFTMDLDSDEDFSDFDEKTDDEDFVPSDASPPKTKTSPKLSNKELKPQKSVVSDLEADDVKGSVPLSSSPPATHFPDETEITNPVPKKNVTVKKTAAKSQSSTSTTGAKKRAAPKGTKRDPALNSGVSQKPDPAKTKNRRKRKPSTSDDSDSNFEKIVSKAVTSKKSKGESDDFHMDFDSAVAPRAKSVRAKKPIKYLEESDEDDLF

Row | SMILES | Activity (Nucleic Acid) | inhibition [1] | inhibition [2] | inhibition [3] | MIC (Saccharomyces cerevisiae) | MIC50 (Saccharomyces cerevisiae) [µM]
1 | Cc1c2ccncc2c(C)c2c1[nH]c1ccccc12 | Active | Active | inactive | – | – | –
2 | CC(C)Oc1cc(OC(C)C)c2c(c1)C(=O)C1=C(CO[C@@H](C)C1)C2=O | inactive | Active | inactive | Active | – | –
3 | COc1ccc2c(c1)C(=O)C1=C(C[C@H](CC(=O)O)O[C@@H]1C)C2=O (racemic) | inactive | Active | inactive | Active | Active | –
4 | COc1cc(O)c2c(c1)C(=O)C1=C(CO[C@@H](C)C1)C2=O | inactive | Active | inactive | Active | – | –
5 | COc1cc(OC)c2c(c1)C(=O)C1=C(CO[C@@H](C)C1)C2=O | inactive | Active | inactive | Active | – | –
6 | COc1cccc2c1C(=O)C1=C(C[C@H](C)O[C@@H]1C)C2=O | inactive | inactive | inactive | Active | – | 80 (≈ 21.8 µg/mL)
7 | COc1cc(OC)c2c(c1)C(=O)C1=C(C2=O)[C@@H](C)O[C@@H](C)C1 | inactive | – | inactive | Active | – | –
8 | COc1cc(O)c2c(c1)C(=O)C1=C(C2=O)[C@@H](C)O[C@@H](C)C1 | inactive | inactive | inactive | Active | – | 5 (≈ 1.44 µg/mL)
9 | C[C@H]1CC2=C(C(=O)c3c(O)cc(O)cc3C2=O)[C@H](O)O1 | inactive | inactive | inactive | Active | inactive | –
10 | COc1cc([C@@H]2c3cc4c(cc3[C@@H](O[C@@H]3O[C@@H]5CO[C@@H](C)O[C@H]5[C@H](O)[C@H]3O)[C@H]3COC(=O)[C@H]23)OCO4)cc(OC)c1O | inactive | Active | inactive | – | – | –
11 | C[C@@H]1CC2=C(C(=O)c3ccccc3C2=O)[C@H](C)O1 | inactive | – | inactive | Active | Active | –
12 | C[C@H]1CC2=C(CO1)C(=O)c1c(O)cc(O)cc1C2=O | inactive | Active | inactive | Active | Active | –
13 | C[C@H]1CC2=C(C(=O)c3ccccc3C2=O)[C@@H](C)O1 | inactive | – | inactive | Active | Active | –
14 | C[C@H]1CC2=C(C(=O)c3ccccc3C2=O)[C@H](O)O1 | inactive | – | inactive | Active | Active | –
15 | C[C@H]1O[C@@H](CC(=O)O)CC2=C1C(=O)c1ccccc1C2=O | inactive | – | inactive | Active | – | 5 (≈ 1.43 µg/mL)
16 | C[C@H]1CC2=C(C(=O)c3c(O)cccc3C2=O)[C@@H](C)O1 | inactive | – | inactive | Active | Active | –
